Legend:
Huh-5-2 = test: Viability of Huh5-2 cells by MTT assay; assay type: functional; details: Homo sapiens
[1] = Therapeutic index, CC50 for viability of Huh5-2 cells/EC50 for inhibition of HCV subgenomic RNA replication; assay type: cell-based, Huh-5-2; details: human, read-out: Ratio CC50/EC50
[2] = molecular target: RNA-directed RNA polymerase (Hepacivirus hominis, UniProt O39930); test: Inhibition of HCV 1b BK six His-tagged C-terminal truncated 544 amino acid NS5B RNA dependent RNA polymerase; parameters: species or system Hepatitis C virus subtype 1b
In short: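 HCV genotype 1b (BK) NS5B lacking 47 C-terminal residues, His6-tagged, E. coli-expressed; 7 nM enzyme with 5 µg HCV 3′X RNA template-primer, 50 µM each ATP/GTP/CTP, 2 µM UTP plus [3H]-UTP; pH 7.5 Tris, 5 mM MgCl2. Compounds in DMSO (5% final). 60 min at 25 °C; TCA-precipitable radioactivity read. Triplicate, mean of three experiments.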

Hepatitis C virus = test: Inhibition of HCV subgenomic RNA replication in Huh5-2 cells after 48 hrs by replicon assay; assay type: functional, organism-based, Hepacivirus hominis; details: Huh-5-2, 48 h
In short: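 Huh-5-2 cells (Huh-7-derived, genotype 1b subgenomic replicon with luciferase reporter) seeded at 5 × 10^3 per well in DMEM with 10% FBS, 37 °C, 5% CO2; compounds added next day, 48 h exposure; luciferase activity read. EC50 is the concentration reducing replication by 50%. Triplicate, mean of three experiments.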

[3] = Plasma concentration in rat at 30 mg/kg, po after 1 hr; assay type: ADME, organism-based; parameters: dose 30 mg/kg, route oral
In short: (§1)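 Rats dosed orally at 30 mg/kg; plasma sampled at 1 and 2 h; n = 2 or 3.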

[4] = Plasma concentration in rat at 30 mg/kg, po after 2 hrs; assay type: ADME, organism-based; parameters: dose 30 mg/kg, route oral; in short: as §1

Chain of RNA-directed RNA polymerase (O39930 whole entry, the tested form may be a part): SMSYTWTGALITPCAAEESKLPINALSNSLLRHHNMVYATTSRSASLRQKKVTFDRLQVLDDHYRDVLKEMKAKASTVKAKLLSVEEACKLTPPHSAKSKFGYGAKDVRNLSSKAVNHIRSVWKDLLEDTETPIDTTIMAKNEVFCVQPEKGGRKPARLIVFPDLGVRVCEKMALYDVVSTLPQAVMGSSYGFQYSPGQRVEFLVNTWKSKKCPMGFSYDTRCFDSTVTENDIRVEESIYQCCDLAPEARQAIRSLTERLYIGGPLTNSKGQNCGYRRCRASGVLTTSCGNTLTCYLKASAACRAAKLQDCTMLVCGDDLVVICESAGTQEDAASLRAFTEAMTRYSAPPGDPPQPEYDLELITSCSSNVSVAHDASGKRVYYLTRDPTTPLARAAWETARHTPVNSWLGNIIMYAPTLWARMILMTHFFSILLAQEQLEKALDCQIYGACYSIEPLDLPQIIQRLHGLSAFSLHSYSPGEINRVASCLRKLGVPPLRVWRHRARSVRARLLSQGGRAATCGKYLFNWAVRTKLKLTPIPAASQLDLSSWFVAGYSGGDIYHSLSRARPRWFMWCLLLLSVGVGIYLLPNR

SMILES | IC50 [2] [µM] | EC50 (Hepatitis C virus) [µM] | concentration at 1 h [3] [nM] | concentration at 2 h [4] [nM] | CC50 (Huh-5-2) [µM] | selectivity ratio [1]
O=C(O)c1ccc2c(c1)nc(-c1ccc(OCc3cc(Cl)ccc3-c3cccnc3)cc1)n2C1CCCCC1 | 0.29 | 2.6 | – | – | – | –
Cc1nc(-c2ccc(Cl)cc2)c(COc2ccc(-c3nc4cc(C(=O)O)ccc4n3C3CCCCC3)cc2)s1 | 0.09 | 2.9 | – | – | 39 | 13
O=C(O)c1ccc2c(c1)nc(-c1ccc(OCc3ccccc3-c3ccc(Cl)cc3)cc1)n2C1CCCCC1 | 0.078 | 3.2 | – | – | 35 | 11
N#Cc1ccc(-c2ccc(Cl)cc2COc2ccc(-c3nc4cc(C(=O)O)ccc4n3C3CCCCC3)cc2)cc1 | 0.055 | 1.3 | – | – | 26 | –
Cc1ncc(COc2ccc(-c3nc4cc(C(=O)O)ccc4n3C3CCCCC3)cc2)c(-c2ccc(Cl)cc2)n1 | 0.088 | 1.5 | – | – | 24 | 16
CN(C)c1ccc(-c2ccc(Cl)cc2)c(COc2ccc(-c3nc4cc(C(=O)O)ccc4n3C3CCCCC3)cc2)c1 | 0.063 | 2.6 | – | – | 30 | 12
O=C(O)c1ccc2c(c1)nc(-c1ccc(OCc3cc(Cl)ccc3-c3ccc(Cl)cc3)cc1)n2C1CCCCC1 | 0.05 | 3 | – | – | 26 | 13
COc1ccc(-c2ccc(Cl)cc2COc2ccc(-c3nc4cc(C(=O)O)ccc4n3C3CCCCC3)cc2)cc1 | 0.1 | 2.4 | – | – | 25 | –
COc1cc(OCc2ccccc2-c2ccccc2)ccc1-c1nc2cc(C(=O)O)ccc2n1C1CCCCC1 | 1.1 | – | – | – | – | –
O=C(O)c1ccc2c(c1)nc(-c1ccc(OCc3cccnc3-c3ccc(Cl)cc3)cc1)n2C1CCCCC1 | 0.053 | 1.2 | – | – | > 50 | > 41
Cc1nc(COc2ccc(-c3nc4cc(C(=O)O)ccc4n3C3CCCCC3)cc2)c(-c2ccc(Cl)cc2)s1 | 0.17 | 6.3 | – | – | 31 | 4.9
O=C(O)c1ccc2c(c1)nc(-c1ccc(OCc3cc(Cl)ccc3-c3ccccc3)cc1)n2C1CCCCC1 | 0.2 | 3.7 | – | – | 25 | –
COc1ccc(-c2ccc(Cl)cc2)c(COc2ccc(-c3nc4cc(C(=O)O)ccc4n3C3CCCCC3)cc2)c1 | 0.037 | 1.6 | – | – | 24 | 15
N#Cc1ccc(-c2ccc(Cl)cc2)c(COc2ccc(-c3nc4cc(C(=O)O)ccc4n3C3CCCCC3)cc2)c1 | 0.041 | 0.82 | – | – | 23 | 28
NC(=O)c1ccc(-c2ccc(Cl)cc2COc2ccc(-c3nc4cc(C(=O)O)ccc4n3C3CCCCC3)cc2)cc1 | 0.069 | 2.5 | – | – | > 50 | –
O=C(O)c1ccc2c(c1)nc(-c1ccc(OCc3ccccc3-c3ccccc3)c(F)c1)n2C1CCCCC1 | 0.38 | – | – | – | – | –
CN(C)C(=O)c1ccc(COc2ccc(-c3nc4cc(C(=O)O)ccc4n3C3CCCCC3)cc2)c(-c2ccc(Cl)cc2)c1 | 0.032 | 0.84 | – | – | 25 | 30
O=C(O)c1ccc2c(c1)nc(-c1ccc(OCc3cc(Cl)ccc3-c3cccc(Cl)c3)cc1)n2C1CCCCC1 | 0.48 | 6.5 | – | – | 32 | –
O=C(O)c1ccc2c(c1)nc(-c1ccc(OCc3ncccc3-c3ccc(Cl)cc3)cc1)n2C1CCCCC1 | 0.15 | 3.9 | – | – | 25 | 6
Cc1ccc(-c2ccc(Cl)cc2COc2ccc(-c3nc4cc(C(=O)O)ccc4n3C3CCCCC3)cc2)cc1 | 0.098 | 3.4 | – | – | 25 | –
O=C(O)c1ccc2c(c1)nc(-c1ccc(OCc3ccccc3-c3ccccc3)cc1Cl)n2C1CCCCC1 | 0.35 | – | – | – | – | –
O=C(O)c1ccc2c(c1)nc(-c1ccc(OCc3ccccc3-c3ccccc3)cc1C(F)(F)F)n2C1CCCCC1 | 0.93 | – | – | – | – | –
O=C(O)c1ccc2c(c1)nc(-c1ccc(OCc3ccccc3-c3ccccc3)cc1F)n2C1CCCCC1 | 0.1 | – | – | – | – | –

Further molecules by falling IC50 [2], results first:

IC50 [2] [µM] | EC50 (Hepatitis C virus) [µM] | concentration at 1 h [3] [nM] | concentration at 2 h [4] [nM] | SMILES | CC50 (Huh-5-2) [µM] | selectivity ratio [1]
0.032 | 0.35 | 1900 | 1100 | CC(C)C(=O)N(C)c1ccc(-c2ccc(Cl)cc2)c(COc2ccc(-c3nc4cc(C(=O)O)ccc4n3C3CCCCC3)c(F)c2)c1 | 22 | 63
0.029 | 1.1 | – | – | O=C(O)c1ccc2c(c1)nc(-c1ccc(OCc3cc(C(=O)NCc4ccccc4)ccc3-c3ccc(Cl)cc3)cc1)n2C1CCCCC1 | 22 | 20
0.024 | > 10 | – | – | O=C(O)c1ccc(-c2ccc(Cl)cc2)c(COc2ccc(-c3nc4cc(C(=O)O)ccc4n3C3CCCCC3)cc2)c1 | > 50 | –
0.023 | 0.66 | – | – | CN(C)S(=O)(=O)c1ccc(-c2ccc(Cl)cc2)c(COc2ccc(-c3nc4cc(C(=O)O)ccc4n3C3CCCCC3)cc2)c1 | 26 | 39
0.022 | 0.62 | – | – | CN(C)C(=O)Nc1ccc(-c2ccc(Cl)cc2)c(COc2ccc(-c3nc4cc(C(=O)O)ccc4n3C3CCCCC3)c(F)c2)c1 | 25 | 40
0.022 | 1.3 | – | – | CC(=O)Nc1ccc(-c2ccc(Cl)cc2)c(COc2ccc(-c3nc4cc(C(=O)O)ccc4n3C3CCCCC3)cc2)c1 | 23 | 18
0.021 | 0.94 | – | – | O=C(O)c1ccc2c(c1)nc(-c1ccc(OCc3cc(C(=O)NCCO)ccc3-c3ccc(Cl)cc3)cc1F)n2C1CCCCC1 | 26 | 28
0.021 | 0.16 | 1100 | 700 | CC(=O)N(c1ccc(-c2ccc(Cl)cc2)c(COc2ccc(-c3nc4cc(C(=O)O)ccc4n3C3CCCCC3)c(F)c2)c1)C(C)C | 20 | 125
0.018 | 0.53 | – | – | CNC(=O)c1ccc(-c2ccc(Cl)cc2)c(COc2ccc(-c3nc4cc(C(=O)O)ccc4n3C3CCCCC3)cc2)c1 | 25 | 47
0.018 | 0.34 | – | – | CC(=O)c1ccc(-c2ccc(Cl)cc2)c(COc2ccc(-c3nc4cc(C(=O)O)ccc4n3C3CCCCC3)cc2)c1 | 24 | 71
0.016 | 1.5 | – | – | NS(=O)(=O)c1ccc(-c2ccc(Cl)cc2)c(COc2ccc(-c3nc4cc(C(=O)O)ccc4n3C3CCCCC3)cc2)c1 | 27 | 18
0.015 | 0.37 | – | – | CN(C)C(=O)c1ccc(-c2ccc(Cl)cc2)c(COc2ccc(-c3nc4cc(C(=O)O)ccc4n3C3CCCCC3)cc2)c1 | 28 | 76
0.014 | 0.38 | 100 | – | O=C(O)c1ccc2c(c1)nc(-c1ccc(OCc3cc(C(=O)N4CCC(O)CC4)ccc3-c3ccc(Cl)cc3)cc1F)n2C1CCCCC1 | 26 | 68
0.013 | 0.79 | – | – | NC(=O)c1ccc(-c2ccc(Cl)cc2)c(COc2ccc(-c3nc4cc(C(=O)O)ccc4n3C3CCCCC3)cc2)c1 | 26 | 33

Reference: ChEMBL document CHEMBL1138950, “Benzimidazole derivatives bearing substituted biphenyls as hepatitis C virus NS5B RNA-dependent RNA polymerase inhibitors: structure-activity relationship studies and identification of a potent and highly selective inhibitor JTK-109” (J Med Chem, 2006)
